The text below walks through data of ChEMBL document CHEMBL1132192, “Design, synthesis, and evaluation of conformationally constrained tongs, new inhibitors of HIV-1 protease dimerization” (J Med Chem, 1999).

pIC50: −log10 of the molar value. Numbered stars: 1 amine (or outer) side, 2 acyl side, 3 side chain; on linkers, the order of the positions; unused ones are H or OH. Bridge positions count the residues as written; N and C are the ends. Square brackets hold non-standard residues; d marks the D form. Peptide text beside a SMILES is read from it. I, II: the chains in the order shown. * marks the point of attachment. ξ: configuration not given here. Naphthalene(2,7-(OC3H6CO)2) = O=C(CCCOc1ccc2ccc(OCCCC(=O)[*:2])cc2c1)[*:1]; X1 = COC(=O)CCCOc1ccc2ccc(OCCCC(=O)*)cc2c1; Thr(3ξ) = CC(O)[C@H](N)C(=O)O

For one assay, the target named is Human immunodeficiency virus type 1 protease (Human immunodeficiency virus 1) (UniProt Q72874). The experiment in a line: The compound was tested for HIV-1 protease inhibitory activity against plasmid pET9c-PR expressing HIV-1 protease at 7 uM. In a few lines: (§1)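 Recombinant HIV-1 protease (expressed from pET9c-PR), 7.5 nM final, prediluted in buffer with 1 mg/mL BSA. Inhibitor was mixed with fluorogenic substrate (5.2 μM final) and the reaction started with enzyme. Fluorescence rise at 490 nm (excitation 340 nm) was followed for 5 min at 30 °C.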
Regarding `COC(=O)CCCOc1ccc2ccc(OCCCC(=O)N[C@H](C(=O)N[C@@H](CC(C)C)C(=O)N[C@@H](CC(N)=O)C(=O)N[C@@H](Cc3ccccc3)C(=O)OC)C(C)O)cc2c1` (stereo not given in full) (X1-[Thr(3ξ)]LNF-OMe), the inhibition was determined as 30%.

For the next assay, the target named is T1, Human immunodeficiency virus type 1 protease (Human immunodeficiency virus 1, UniProt Q72874). The experiment in a line: Inhibition of plasmid pET9c-PR expressing HIV-1 protease (No inhibition).
Consider `COC(=O)[C@H](Cc1ccc(O)cc1)NC(=O)[C@H](CC(C)C)NC(=O)[C@@H](NC(=O)CCCOc1ccc2ccc(OCCCC(=O)N[C@H](C(=O)N[C@@H](CC(C)C)C(=O)N[C@@H](Cc3ccc(O)cc3)C(=O)OC)C(C)O)cc2c1)C(C)O` (stereo not given in full), for which the IC50 entry is “Not Active”.

As to `COC(=O)CCCOc1ccc2ccc(OCCCC(=O)N[C@H](C(=O)N[C@@H](CC(C)C)C(=O)N[C@H](C(=O)OC)C(C)C)C(C)C)cc2c1`, the IC50 result is listed as “Not Active”.

As for `CC(C)C[C@H](NC(=O)[C@@H](NC(=O)CCCOc1cccc(OCCCC(=O)N[C@H](C(=O)N[C@@H](CC(C)C)C(=O)N[C@H](C(=O)O)C(C)C)C(C)O)c1)C(C)O)C(=O)N[C@H](C(=O)O)C(C)C` (stereo not given in full), the IC50 result was “Not Active”.

Turning to `COC(=O)CCCOc1ccc2ccc(OCCCC(=O)N[C@H](C(=O)N[C@@H](CC(C)C)C(=O)N[C@@H](Cc3ccc(O)cc3)C(=O)OC)C(C)O)cc2c1` (stereo not given in full), the IC50 entry was “Not Active”.

For `COC(=O)[C@@H](NC(=O)[C@H](CC(C)C)NC(=O)[C@@H](NC(=O)CCCOc1ccc2ccc(OCCCC(=O)N[C@H](C(=O)N[C@@H](CC(C)C)C(=O)N[C@H](C(=O)OC)C(C)C)C(C)O)cc2c1)C(C)O)C(C)C` (stereo not given in full), the IC50 result is “Not Active”.

Turning to `CC[C@@H](C)[C@H](NC(=O)[C@H](CCC(N)=O)NC(=O)CCCOc1ccc2ccc(OCCCC(=O)N[C@@H](CCC(N)=O)C(=O)N[C@H](C(=O)OC)[C@H](C)CC)cc2c1)C(=O)OC`, the IC50 entry is “Not Active”.

Regarding `CC(C)C[C@H](NC(=O)[C@@H](NC(=O)CCCOc1ccc2ccc(OCCCC(=O)N[C@H](C(=O)N[C@@H](CC(C)C)C(=O)N[C@H](C(=O)OCc3ccccc3)C(C)C)C(C)O)cc2c1)C(C)O)C(=O)N[C@H](C(=O)OCc1ccccc1)C(C)C` (stereo not given in full), the IC50 entry is recorded as “Not Active”.

In the case of `CC[C@H](C)[C@H](NC(=O)[C@H](CCC(N)=O)NC(=O)CCCOc1cccc(OCCCC(=O)N[C@@H](CCC(N)=O)C(=O)N[C@H](C(=O)N[C@H](C(=O)N[C@@H](CC(C)C)C(=O)OC)C(C)O)[C@@H](C)CC)n1)C(=O)N[C@H](C(=O)N[C@@H](CC(C)C)C(=O)OC)C(C)O` (stereo not given in full), the IC50 entry is “Not Active”.

For the compound `CC[C@H](C)[C@H](NC(=O)[C@H](CCC(N)=O)NC(=O)CCCOc1ccc2ccc(OCCCC(=O)OC)cc2c1)C(=O)N[C@H](C(=O)N[C@@H](CC(C)C)C(=O)OC)C(C)O` (stereo partly drawn) (X1-QI[Thr(3ξ)]L-OMe), the IC50 result is recorded as “Not Active”.

Turning to `COC(=O)[C@@H](NC(=O)[C@H](CC(C)C)NC(=O)[C@@H](NC(=O)CCCOc1cccc(OCCCC(=O)N[C@H](C(=O)N[C@@H](CC(C)C)C(=O)N[C@H](C(=O)OC)C(C)C)C(C)C)c1)C(C)C)C(C)C`, the IC50 result is recorded as “Not Active”.

Regarding `CC[C@H](C)[C@H](NC(=O)[C@H](CCC(N)=O)NC(=O)CCCOc1ccc2ccc(OCCCC(=O)N[C@@H](CCC(N)=O)C(=O)N[C@H](C(=O)N[C@H](C(=O)N[C@@H](CC(C)C)C(=O)OC)C(C)O)[C@@H](C)CC)cc2c1)C(=O)N[C@H](C(=O)N[C@@H](CC(C)C)C(=O)OC)C(C)O` (stereo partly drawn) (I: QI[Thr(3ξ)]L-OMe / II: QI[Thr(3ξ)]L-OMe; linker I:N-II:N via Naphthalene(2,7-(OC3H6CO)2)), the IC50 result is on record as “Not Active”.

For `CC[C@@H](C)[C@H](NC(=O)[C@H](CCC(N)=O)NC(=O)CCCOc1cccc(OCCCC(=O)N[C@@H](CCC(N)=O)C(=O)N[C@H](C(=O)OC)[C@H](C)CC)c1)C(=O)OC`, the IC50 entry was “Not Active”.

Consider `COC(=O)[C@@H](NC(=O)[C@@H](NC(=O)CCCOc1cccc(OCCCC(=O)N[C@H](C(=O)N[C@H](C(=O)OC)C(C)C)C(C)O)n1)C(C)O)C(C)C` (stereo not given in full), for which the IC50 entry was “Not Active”.

In the case of `COC(=O)[C@@H](NC(=O)[C@@H](NC(=O)[C@H](CC(C)C)NC(=O)[C@@H](NC(=O)CCCOc1ccc2ccc(OCCCC(=O)N[C@H](C(=O)N[C@@H](CC(C)C)C(=O)N[C@H](C(=O)N[C@H](C(=O)OC)C(C)C)C(C)C)[C@@H](C)O)cc2c1)[C@@H](C)O)C(C)C)C(C)C` (I: TLVV-OMe / II: TLVV-OMe; linker I:N-II:N via Naphthalene(2,7-(OC3H6CO)2)), the IC50 result is “Not Active”.

In another assay the target is Human immunodeficiency virus type 1 protease (Human immunodeficiency virus 1) (UniProt Q72874). The experiment in a line: The compound was tested for HIV-1 protease inhibitory activity against plasmid pET9c-PR expressing HIV-1 protease at 6.7 uM. Summed up:
as §1
For the compound `COC(=O)[C@@H](NC(=O)[C@H](CC(C)C)NC(=O)[C@@H](NC(=O)CCCOc1cccc(OCCCC(=O)N[C@H](C(=O)N[C@@H](CC(C)C)C(=O)N[C@H](C(=O)OC)C(C)C)C(C)O)n1)C(C)O)C(C)C` (stereo not given in full), the inhibition was found to be 30%.

In another assay the target is T1, Human immunodeficiency virus type 1 protease. The experiment in a line: The compound was tested for HIV-1 protease inhibitory activity against plasmid pET9c-PR expressing HIV-1 protease.
In the case of `CC[C@@H](C)[C@H](NC(=O)[C@@H](NC(=O)CCCOc1cccc(OCCCC(=O)N[C@H](C(=O)N[C@H](C(=O)N[C@H](C(=O)OC)C(C)C)[C@H](C)CC)C(C)O)n1)C(C)O)C(=O)N[C@H](C(=O)OC)C(C)C` (stereo not given in full), the negative logarithm of the IC50 (pIC50) is 5.38.

The compound `COC(=O)CCCOc1ccc2ccc(OCCCC(=O)N[C@H](C(=O)N[C@@H](CC(C)C)C(=O)N[C@H](C(=O)N[C@H](C(=O)OC)C(C)C)C(C)C)C(C)O)cc2c1` (stereo not given in full) (X1-[Thr(3ξ)]LVV-OMe) showed a negative-log IC50 (pIC50) of 5.00. Compared with the last compound, the pIC50 is 0.38 log units lower.

`CC(C)C[C@H](NC(=O)[C@@H](NC(=O)CCCOc1cccc(OCCCC(=O)N[C@H](C(=O)N[C@@H](CC(C)C)C(=O)N[C@H](C(=O)O)C(C)C)C(C)O)n1)C(C)O)C(=O)N[C@H](C(=O)O)C(C)C` (stereo not given in full) showed a negative logarithm of the IC50 (pIC50) of 4.47.

For the compound `COC(=O)[C@@H](NC(=O)[C@H](CC(C)C)NC(=O)[C@@H](NC(=O)CCCOc1ccc2ccc(OCCCC(=O)N[C@H](C(=O)N[C@@H](CC(C)C)C(=O)N[C@H](C(=O)OC)C(C)C)C(C)C)cc2c1)C(C)C)C(C)C`, the negative logarithm of the IC50 (pIC50) is 5.70.

For the compound `COC(=O)[C@@H](NC(=O)[C@H](CC(C)C)NC(=O)[C@@H](NC(=O)CCCOc1cccc(OCCCC(=O)N[C@H](C(=O)N[C@@H](CC(C)C)C(=O)N[C@H](C(=O)OC)C(C)C)C(C)C)n1)C(C)C)C(C)C`, the negative-log IC50 (pIC50) was 5.52.

The compound `CC(C)C[C@H](NC(=O)[C@@H](NC(=O)CCCOc1ccc2ccc(OCCCC(=O)N[C@H](C(=O)N[C@@H](CC(C)C)C(=O)N[C@H](C(=O)O)C(C)C)C(C)O)cc2c1)C(C)O)C(=O)N[C@H](C(=O)O)C(C)C` (stereo not given in full) gave a pIC50 of 5.00.

`COC(=O)[C@H](Cc1ccccc1)NC(=O)[C@H](CC(N)=O)NC(=O)[C@H](CC(C)C)NC(=O)[C@@H](NC(=O)CCCOc1ccc2ccc(OCCCC(=O)N[C@H](C(=O)N[C@@H](CC(C)C)C(=O)N[C@@H](CC(N)=O)C(=O)N[C@@H](Cc3ccccc3)C(=O)OC)C(C)O)cc2c1)C(C)O` (stereo not given in full) (I: [Thr(3ξ)]LNF-OMe / II: [Thr(3ξ)]LNF-OMe; linker I:N-II:N via Naphthalene(2,7-(OC3H6CO)2)) showed a pIC50 of 5.36.

In the case of `COC(=O)[C@H](CC(C)C)NC(=O)[C@H](CC(C)C)NC(=O)CNC(=O)CCCOc1cccc(OCCCC(=O)NCC(=O)N[C@@H](CC(C)C)C(=O)N[C@@H](CC(C)C)C(=O)OC)n1`, the pIC50 was 4.80. This pIC50 lies 0.56 log units lower than the previous one.

For `COC(=O)[C@H](Cc1ccccc1)NC(=O)[C@H](CC(N)=O)NC(=O)[C@H](CC(C)C)NC(=O)[C@@H](NC(=O)CCCOc1cccc(OCCCC(=O)N[C@H](C(=O)N[C@@H](CC(C)C)C(=O)N[C@@H](CC(N)=O)C(=O)N[C@@H](Cc2ccccc2)C(=O)OC)C(C)O)n1)C(C)O` (stereo not given in full), the pIC50 is 5.00.

In the next assay the target is Human immunodeficiency virus type 1 protease (Human immunodeficiency virus 1) (UniProt Q72874). The assay can be described thus: The compound was tested for HIV-1 protease inhibitory activity against plasmid pET9c-PR expressing HIV-1 protease at 4.5 uM. In a few lines:
as §1
For the compound `COC(=O)CCCOc1ccc2ccc(OCCCC(=O)N[C@H](C(=O)N[C@@H](CC(C)C)C(=O)N[C@H](C(=O)OC)C(C)C)C(C)O)cc2c1` (stereo not given in full), the inhibition was 30%.

Another assay shares this target. The experiment in a line: The compound was tested for HIV-1 protease inhibitory activity against plasmid pET9c-PR expressing HIV-1 protease. activity is expressed as Kid value. Summed up: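 Dissociative (antidimer) inhibition was analysed by the Zhang kinetic method. Fluorogenic substrate was held at 5.2 μM ([S]0 ≪ Km, Km = 103 μM), with at least five HIV-1 protease (pET9c-PR) levels (2.37–11.8 nM) at several inhibitor concentrations. Runs were at pH 4.7 acetate buffer, 30 °C, fluorescence 340/490 nm. Kid was taken from regression fits of [E]0/√vi versus √vi.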
Turning to `CC[C@@H](C)[C@H](NC(=O)[C@@H](NC(=O)CCCOc1cccc(OCCCC(=O)N[C@H](C(=O)N[C@H](C(=O)N[C@H](C(=O)OC)C(C)C)[C@H](C)CC)C(C)O)n1)C(C)O)C(=O)N[C@H](C(=O)OC)C(C)C` (stereo not given in full), the Kid worked out at 1.4 µM.

`COC(=O)[C@@H](NC(=O)[C@H](CC(C)C)NC(=O)[C@@H](NC(=O)CCCOc1ccc2ccc(OCCCC(=O)N[C@H](C(=O)N[C@@H](CC(C)C)C(=O)N[C@H](C(=O)OC)C(C)C)C(C)C)cc2c1)C(C)C)C(C)C` displayed a Kid of 0.56 µM.

`COC(=O)[C@H](Cc1ccccc1)NC(=O)[C@H](CC(N)=O)NC(=O)[C@H](CC(C)C)NC(=O)[C@@H](NC(=O)CCCOc1ccc2ccc(OCCCC(=O)N[C@H](C(=O)N[C@@H](CC(C)C)C(=O)N[C@@H](CC(N)=O)C(=O)N[C@@H](Cc3ccccc3)C(=O)OC)C(C)O)cc2c1)C(C)O` (stereo not given in full) (I: [Thr(3ξ)]LNF-OMe / II: [Thr(3ξ)]LNF-OMe; linker I:N-II:N via Naphthalene(2,7-(OC3H6CO)2)) yielded a Kid of 1 µM.

In turn, `COC(=O)[C@H](CC(C)C)NC(=O)[C@H](CC(C)C)NC(=O)CNC(=O)CCCOc1cccc(OCCCC(=O)NCC(=O)N[C@@H](CC(C)C)C(=O)N[C@@H](CC(C)C)C(=O)OC)n1` registered a Kid of 4.5 µM.
